This is a sample that favours compounds with a hit; in the whole collection about 5.1% have one here.
STAT1 blocker: reduces IFN-gamma driven STAT1 reporter signal; AID 920; NIH 3T3 STAT1-luciferase reporter, luminescence; inhibition, % at 5.5 µM; actives 0.35% (n = 200,000);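 active means inhibition above a set limit, the mean inhibition across all tested compounds plus 3 SD, cut at about 34% in these data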;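 further: 0% = IFN-gamma with DMSO and 100% = IFN-gamma with 300 µM nifuroxazide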
APP 5'UTR act: APP 5'UTR luciferase reporter activation | SH-SY5Y APP 5'UTR luciferase reporter, luminescence; zero percent = DMSO vehicle wells | activation, % at 2 µM | actives 1% (n = 190,000) | AID 1276;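 active means activation above a set limit, based on mean plus 3 SD of controls, cut at about 140% in these data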
STAT3 act: activators of IL-6 induced STAT3 signaling | U3A cells, IL-6 STAT3-luciferase reporter, luminescence; 100% = signal with IL-6 EC80 alone | actives 0.91% (n = 190,000) | activation (% of control), % at 5.6 µM;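 active means activation above the screen-wide mean of compound activation plus 3 SD, cut at about 130% in these data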;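 further: 0% = background luminescence of wells with medium and substrate only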
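Test system: STAT3-luciferase reporter U3A cells; Detection: reporter luminescence signal; Times: 1 h compound pre-exposure, 6 h IL-6 stimulation, 37 °C; Benchmarks: IL-6-only high control; Also added: IL-6 stimulus at 33 ng/mL final.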
NF-kB expr up: raises NF-kB expression in human neuronal cells. NF-kB reporter expression; stronger effect = higher value. fold change at 12.5 µM. actives 1.6% (n = 190,000); in the data active means fold change above about 3.3
STAT3 inh: inhibitors of IL-6 induced STAT3 signaling | inhibition, % at 5.5 µM | actives 0.89% (n = 190,000) | U3A cells, IL-6 STAT3-luciferase reporter, luminescence; host cell line lacks STAT1 | AID 862;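 active means inhibition above the mean inhibition across all screened compounds plus 3 SD, cut at about 44% in these data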;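 further: 0% = DMSO only wells and 100% = 100 µM nifuroxazide control wells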
STAT1 act: increases IFN-gamma driven STAT1 reporter signal; NIH 3T3 STAT1-luciferase reporter, luminescence; 100% = IFN-gamma alone, no compound; actives 2.6% (n = 200,000); activation (% of control), % at 5.5 µM;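 active means activation above the screen-wide mean activation plus 3 SD, cut at about 130% in these data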;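 further: raw ratio to IFN-gamma control signal so 100% means no change and 0% no light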
STAT1 activ conf: STAT1 activation, confirmation assay; activation (% of control), % at 5.7 µM; AID 1262; NIH 3T3 STAT1-luciferase reporter, IFN-gamma potentiation, luminescence; 100% = IFN-gamma EC80 alone, no compound; shares compounds with STAT1 act; actives 97% (n = 1,200);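 active means activation above a set limit carried over from the earlier primary STAT1 screen, cut at about 140% in these data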;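 further: simple ratio to median IFN-gamma plus DMSO wells so 0% means no light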
NFkB act: NF-kappaB activation in STAT1 activator counter-screen; HEK293T NF-kB luciferase reporter, TNF-alpha stimulated, luminescence; 100% = TNF-alpha with vehicle only; shares compounds with STAT1 act; actives 43% (n = 1,200); activation (% of control), % at 5.7 µM;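 active means activation above the mean of solvent-only control wells plus 3 SD, set per campaign, cut at about 130% in these data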;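 further: TNF-alpha given at a submaximal dose yielding about 80% of full reporter signal; values are well signal over median control so 100% means no change and 0% no light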
STAT3 act STAT1c: activates human STAT3, counter-screen to STAT1 activators. shares compounds with STAT1 act. U3A cells STAT3-luciferase reporter, IL-6, luminescence; cells lack STAT1; 100 = IL-6 alone, no compound effect. activation (% of control), % at 5.7 µM. actives 46% (n = 1,200). AID 1316;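 active means activation above the solvent-only control well mean plus 3 SD, set per plate batch, cut at about 110% in these data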;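 further: 0% = no luminescence and 100% = median IL-6 plus DMSO wells; higher means more STAT3 reporter activation so hits are non-selective activators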
* marks the source's active call; other numbers are inactive results; . = no result given.

SMILES | STAT1 blocker | APP 5'UTR act | STAT3 act | NF-kB expr up | STAT3 inh | STAT1 act | STAT1 activ conf | NFkB act | STAT3 act STAT1c
COc1ccc(C(=O)Cc2cc(OC)c(OC)cc2[N+](=O)[O-])c(OC)c1 | -11.4 | 3.6 | 109.1 | 1.03 | -6.3 | 110.2 | . | . | .
Cc1ccc(/C=C/c2nnc(-c3ccc(C)cc3)o2)cc1 | -1.7 | 2.9 | 98.4 | 1.73 | 6.8 | 101.5 | . | . | .
COc1cc(NC(=O)c2ccccc2Cl)c(OC)cc1NC(=O)CN1CCCCC1 | 5.3 | -2.1 | 83.0 | 1.74 | 22.2 | 93.6 | . | . | .
Cc1ccc2cc(CCNC(=O)c3ccc(C)c([N+](=O)[O-])c3)c(=O)[nH]c2c1 | -0.6 | -15.5 | 112.7 | 1.04 | -12.2 | 100.6 | . | . | .
N#C/C(=N\Nc1ccc(Cl)cc1)C(=N)N1CCCCC1 | -134.6 | 189.7* | 85.3 | 7.41* | 20.9 | 222.8* | 315.9* | 149.0* | 117.6*
O=C(Nc1ccc2c(c1)CCC2)c1c(F)cccc1Cl | -84.2 | 100.1 | 102.4 | 4.25* | 0.9 | 174.9* | 195.9* | 140.0* | 112.1*
COc1cc(C)ccc1OCCCON1C(=O)CCC1=O | -0.1 | . | 93.8 | 1.11 | 7.5 | 99.8 | . | . | .
Cc1ccc(O)c(-c2cc(-c3ccccc3C)[nH]n2)c1 | -9.2 | 55.5 | 113.1 | 2.81 | -12.5 | 105.7 | . | . | .
CC(=O)c1c(C)nc(-c2ccc(Cl)cc2)nc1N | -62.0 | 116.1 | 130.4 | 1.05 | -31.1 | 152.5* | 175.4* | 139.6* | 145.8*
O=C1CC(c2ccco2)Sc2nc3ccccc3n21 (stereo not given) | -24.4 | 12.7 | 118.6 | 1.52 | -21.0 | 122.1 | . | . | .
CCOC(=O)CSc1nc2cc(C)ccc2cc1C#N | -58.4 | 134.6 | 107.9 | 7.08* | -6.9 | 152.9* | 212.7* | 138.8* | 109.5
O=C(CCCc1ccccc1)Nc1ccc2c(c1)OCCO2 | -57.3 | 202.9* | 75.7 | 8.01* | 32.1 | 151.1* | 162.4* | 127.3 | 118.7*
Cn1nc(CC(=O)N2CCN(c3ccccc3)CC2)c2ccccc2c1=O | 15.9 | 20.3 | 100.4 | 1.08 | 3.8 | 85.2 | . | . | .
Cc1ccccc1NCC(=O)N/N=C/C(Br)=C/c1ccccc1 | -2.2 | -7.8 | 99.9 | 1.07 | 4.6 | 102.0 | . | . | .
N=c1oc2cc(O)ccc2cc1C(=O)Nc1nc2ccccc2s1 | -74.7 | 178.5* | 127.5 | 1.63 | -38.9 | 168.0* | 194.5* | 111.8 | 151.6*
Cc1ccc(C=Nc2ccc(N(C)C)cc2)o1 | -70.3 | 153.1* | 98.9 | 0.85 | 6.0 | 163.9* | 148.9* | 131.9 | 113.4*
CCOc1ccc(C(CC(=O)O)NC(=O)c2cccs2)cc1OC (stereo not given) | -0.9 | -1.5 | 98.3 | 0.99 | 5.3 | 98.9 | . | . | .
CCn1c(C)nc2cc(C(=O)OC)ccc21 | -11.3 | 1.7 | 109.7 | 1.31 | -5.1 | 110.2 | . | . | .
CC(C)(C)NC(=O)CN(C(=O)CS(=O)CC(=O)Nc1ccc(F)cc1)c1ccc(F)c(Cl)c1 (stereo not given) | -9.6 | 11.7 | 106.5 | 0.95 | -4.4 | 108.8 | . | . | .
CC(=O)Cc1nsc(Nc2ccc(C)cc2)n1 | -62.5 | 91.7 | 107.6 | 3.15 | -5.5 | 156.5* | 189.5* | 136.8* | 122.4*
CN(C)c1ccc(/C=N/N=C/c2ccccc2O)cc1 | -62.8 | 165.3* | 79.9 | 3.6* | 25.0 | 156.2* | 208.2* | 87.2 | 75.2
Cc1ccc(C)c(C(=O)COc2ccc(C)nc2[N+](=O)[O-])c1 | 2.9 | 1.4 | 104.3 | 1.24 | -8.4 | 97.4 | . | . | .
COc1ccc(-c2cc(C(=O)Nc3ccccc3SC)no2)cc1OC | 3.1 | 11.7 | 86.1 | 1.19 | 20.8 | 97.2 | . | . | .
COC(=O)c1c(-c2ccccc2)csc1NC(=O)c1ccco1 | -80.6 | 22.6 | 95.1 | 1.67 | 8.3 | 173.9* | 194.5* | 135.5* | 104.8
O=C(Nc1ccccc1)OC1CC2CC1C1CCCC21 (stereo not given) | -70.9 | 121.3 | 108.9 | 2.9 | -5.7 | 162.2* | 174.7* | 133.5* | 111.0*
SMILES | STAT1 blocker | APP 5'UTR act | STAT3 act | NF-kB expr up | STAT3 inh | STAT1 act | STAT1 activ conf | NFkB act | STAT3 act STAT1c
COc1ccc(-c2noc(Cc3cccs3)n2)cc1 | -68.7 | 96.4 | 95.1 | 3.94* | 16.9 | 161.9* | 181.1* | 138.4* | 104.2
Cc1cc(C(=O)Nc2ccc3c(c2)CCC3)c2ccccc2n1 | -2.1 | 12.0 | 102.4 | 1.32 | 2.1 | 101.9 | . | . | .
O=c1[nH]c2ccccc2nc1Cc1ccccc1 | 1.9 | -18.6 | 91.8 | 0.91 | 12.1 | 98.2 | . | . | .
CCCn1nnc(NC(=O)c2ccc3ccccc3c2)n1 | -61.8 | 34.9 | 91.8 | 3.19 | 17.1 | 154.2* | 128.3 | 126.3 | 95.0
O=C(NCc1cccnc1)c1csc2c1CCCC2 | 8.2 | -9.6 | 108.2 | 1.07 | -9.7 | 92.7 | . | . | .
Cc1ccc(N2C(=O)CC(NNC(=O)c3cccc(S(=O)(=O)N4CCCC4)c3)C2=O)cc1 (stereo not given) | 2.0 | -4.0 | 99.8 | 1.1 | -2.3 | 98.2 | . | . | .
O=C(Nc1ccc2c(c1)CCC2)c1ccccc1F | -87.3 | 183.3* | 78.3 | 8.26* | 27.4 | 178.8* | 221.6* | 123.3 | 97.0
Cc1nc(N2CCN(S(=O)(=O)c3ccc(F)cc3)CC2)c2c(-c3cccs3)csc2n1 | 5.3 | -7.4 | 101.6 | 0.78 | 5.8 | 94.8 | . | . | .
CCCN(CCC)c1ncnc2c1cnn2-c1ccc(OC)cc1 | -66.9 | 136.8* | 78.2 | 2.08 | 24.7 | 161.7* | 249.4* | 145.1* | 105.1
Clc1cccc(/C=N/Nc2ncnc3ccccc23)c1 | -67.4 | . | 132.7 | 4.36* | -32.6 | 161.6* | 227.0* | 143.2* | 133.6*
COc1ccccc1C(=O)COC(=O)c1ccc(N(C)C)cc1 | -80.0 | 141.7* | 107.6 | 1.04 | -6.7 | 173.6* | 174.8* | 134.3* | 132.0*
Cc1ccsc1/C=N/Nc1nc2ccccc2[nH]1 | -59.0 | 145.3* | 102.9 | 5.32* | -1.2 | 152.7* | 192.8* | 132.1 | 106.7
N/C(=N\OC(=O)c1ccc(F)cc1)c1ccccc1 | -63.2 | 94.3 | 119.2 | 3.49* | -10.5 | 156.9* | 195.8* | 128.0 | 115.9*
